Results from different studies.
Each line is one published result; the experiments were not run side by side.
Cell line: HepG2
Read-out: cell growth or viability

| SMILES | assay | conditions | endpoint | result |
| --- | --- | --- | --- | --- |
| CCn1cc(-c2nc(C)no2)c(=O)c2cc(F)c(N3CCC(C)(C)CC3)cc21 | ATP luminescence | 48 h | EC50 | > 40 µM |
| CC(=O)Oc1ccc(/C=N/NC(=O)c2ccc(Nc3cc(C)nc4c(O)cccc34)cc2)cc1 | MTT | 20 µM | inhibition | 56.7% |
| CCn1cc(-c2ccccn2)c(=O)c2cc(F)c(N3CCC(C)CC3)cc21 | ATP luminescence | 48 h | EC50 | > 40 µM |
| Cc1ccc2nc(-c3ccc([N+](=O)[O-])cc3)n(Cc3ccc(Cl)cc3)c2c1 | MTT |  | IC50 | 5.53 µM |
| Cc1cc(=O)oc2ccc(-c3cc(-c4ccccc4)nc(N)n3)c(O)c12 | MTT | 8 µg/mL, 72 h | inhibition | 0% |
| CCOC(=O)c1ccc(-n2c(N)c(C#N)c(CC#N)c(C#N)c2=O)cc1 | MTT | 100 µM, 24 h | viability | 24.5% |
| Cc1cc(=O)oc2ccc(-c3cc(-c4ccc(Cl)cc4)nc(N)n3)c(O)c12 | MTT | 8 µg/mL, 72 h | inhibition | 39% |
| COc1ccc(NC(=O)c2c(Nc3ccccc3)sc(C(=O)NN=Cc3ccc(Cl)cc3)c2NC(C)=O)cc1 | SRB | 1 nM, 48 h | viability | 100% |
| Cc1ccc2nc(-c3ccccc3Cl)[nH]c2c1 | MTT | 48 h | IC50 | 95.6 µM |
| Cc1cc(Nc2ccc(C(=O)N/N=C/c3ccc(C)s3)cc2)c2cccc(O)c2n1 | MTT | 20 µM | inhibition | 46.3% |
| COc1ccc(-c2cc(-c3ccc4oc(=O)cc(C)c4c3O)nc(N)n2)cc1 | MTT | 2 µg/mL, 72 h | inhibition | 0% |
| COc1ccc(NC(=O)c2c(Nc3ccccc3)sc(C(=O)NN=Cc3ccc(C)cc3)c2NC(C)=O)cc1 | SRB | 100 µM, 48 h | viability | 57.3% |
| CCn1cc(-c2nc(C)no2)c(=O)c2cc(F)c(N3CCC(C(C)C)CC3)cc21 | ATP luminescence | 48 h | EC50 | > 40 µM |
| Fc1ccc(-c2nc3ccccc3n2Cc2ccccc2)cc1 | MTT |  | IC50 | 45.9 µM |
| COc1cc2ncnc(Nc3ccc(F)c(Cl)c3)c2cc1NC(=O)N/N=C/CN(C)C | MTT | 72 h | IC50 | 2.08 µM |
| Cc1cc(=O)oc2ccc(-c3cc(-c4cccc(Cl)c4)nc(N)n3)c(O)c12 | MTT | 2 µg/mL, 72 h | inhibition | 0% |
| CC(=O)Nc1cccc(-n2c(=O)n(C3CC3)c(=O)c3c(Nc4ccc(I)cc4F)n(C)c(=O)c(C)c32)c1 | resazurin | 780 pM, 72 h | viability | 99.5% |
| CCOC(=O)c1ccc(-n2c(-c3ccc(C)cc3)cc(-c3ccc(O)cc3)c(C#N)c2=O)cc1 | MTT | 50 µM, 24 h | viability | 25.6% |
| CCn1cc(-c2nc(C)no2)c(=O)c2cc(F)c(N3CCOCC3)cc21 | ATP luminescence | 48 h | EC50 | > 40 µM |
| COc1ccc(NC(=O)c2c(Nc3ccccc3)sc(C#N)c2NC(=O)CNc2ccccc2[N+](=O)[O-])cc1 | SRB | 100 µM, 48 h | viability | 89.7% |
| CCOC(=O)c1ccc(-n2c(C)cc(/C=C/c3ccc(OC)cc3)c(C#N)c2=O)cc1 | MTT | 100 µM, 24 h | viability | 47.4% |
| CN1CCN(CCn2cccc2/C=N/NC(=O)Nc2cc3c(Nc4ccc(F)c(Cl)c4)ncnc3cc2O[C@H]2CCOC2)CC1 | MTT | 72 h | IC50 | 0.15 µM |
| Cc1ccc(/C=N/NC(=O)c2ccc(Nc3cc(C)nc4c(O)cccc34)cc2)cc1 | MTT | 20 µM | inhibition | 41.3% |
| COc1ccc(NC(=O)c2c(Nc3ccccc3)sc(C#N)c2NC(=O)CNc2ccc([N+](=O)[O-])cc2)cc1 | SRB | 1 nM, 48 h | viability | 100% |

| SMILES | assay | conditions | endpoint | result |
| --- | --- | --- | --- | --- |
| Cc1cc(=O)oc2ccc(-c3cc(-c4cccs4)nc(N)n3)c(O)c12 | MTT | 128 µg/mL, 72 h | inhibition | 36% |
| O=C(CN1C(=O)/C(=C/c2ccc(F)cc2)SC1=S)Nc1ccccc1 | MTT | 10 µM | inhibition | 6.59% |
| COc1ccc(NC(=O)c2c(Nc3ccccc3)sc(C(=O)NN=Cc3ccc(Br)cc3)c2NC(C)=O)cc1 | SRB | 1 µM, 48 h | viability | 85.2% |
| O=C(CN1C(=O)/C(=C/c2cccc(Br)c2)SC1=S)Nc1ccccc1 | MTT | 10 µM | inhibition | 12.7% |
| CCCC1CCN(c2cc3c(cc2F)c(=O)c(-c2nc(C)no2)cn3CC)CC1 | ATP luminescence | 48 h | EC50 | > 40 µM |
| CCOC(=O)c1ccc(-n2c(C)cc(/C=C/c3ccc(OCC)cc3)c(C#N)c2=O)cc1 | MTT | 100 µM, 24 h | viability | 40.7% |
| CCn1cc(-c2nc(C)no2)c(=O)c2cc(F)c(N3CCC(Cc4ccccc4)CC3)cc21 | ATP luminescence | 48 h | EC50 | > 40 µM |
| CCOC(=O)c1ccc(NC(=O)C2=C3C(=Nc4ccccc43)NC2=O)cc1 | MTT | 25 µM, 24 h | viability | 56.3% |
| COc1ccc(NC(=O)c2c(Nc3ccccc3)sc(C#N)c2NC(=O)CNc2ccc(C)cc2)cc1 | SRB | 100 µM, 48 h | viability | 62.3% |
| Cc1cc(=O)oc2ccc(-c3cc(-c4ccc(Br)cc4)nc(N)n3)c(O)c12 | MTT | 32 µg/mL, 72 h | inhibition | 8% |
| COc1ccc(NC(=O)c2c(Nc3ccccc3)sc(C(=O)NN=Cc3cc(OC)c(OC)c(OC)c3)c2NC(C)=O)cc1 | SRB | 100 µM, 48 h | viability | 33.9% |
| COc1ccc(-c2nc3ccc(C)cc3[nH]2)cc1OC | MTT | 48 h | IC50 | 43.6 µM |
| COc1cccc(/C=C2\SC(=S)N(CC(=O)Nc3ccccc3)C2=O)c1 | MTT | 10 µM | inhibition | 13.9% |
| Cc1ccc2nc(-c3ccc(Cl)cc3)n(Cc3ccccc3Cl)c2c1 | MTT |  | IC50 | 47.9 µM |
| CN(C)C/C=N/NC(=O)Nc1cc2c(Nc3ccc(F)c(Cl)c3)ncnc2cc1O[C@H]1CCOC1 | MTT | 72 h | IC50 | 3.08 µM |
| O=C(CN1C(=O)/C(=C/c2ccccc2O)SC1=S)Nc1ccccc1 | MTT | 10 µM | inhibition | 26.4% |
| c1cncc(-c2nc3ccccc3[nH]2)c1 | MTT | 48 h | IC50 | 70.6 µM |
| CCOC(=O)c1ccc(N2C(N)=C(C#N)C3(C(=O)Nc4ccccc43)C(C#N)=C2O)cc1 (stereo not drawn) | MTT | 12.5 µM, 24 h | viability | 37.7% |
| C=CCn1c(-c2ccc(Cl)cc2)nc2ccc(C)cc21 | MTT |  | IC50 | 38.8 µM |
| COc1cccc2c1C(=O)c1c(O)c3c(c(O)c1C2=O)C[C@@](O)(C(=O)CO)C[C@@H]3O[C@H]1C[C@H](N)[C@H](O)[C@H](C)O1 | MTT | 48 h | IC50 | 0.12 µg/mL |
| CC(C)c1ccc(/C=C2\SC(=S)N(CC(=O)Nc3ccccc3)C2=O)cc1 | MTT | 10 µM | inhibition | 17.5% |
| CCOc1cc(-c2nc3ccccc3[nH]2)ccc1O | MTT | 48 h | IC50 | 42.5 µM |
| O=C(CN1C(=O)/C(=C/c2ccco2)SC1=S)Nc1ccccc1 | MTT | 10 µM | inhibition | 18.6% |
| COc1ccc(C=NNC(=O)c2sc(Nc3ccccc3)c(C(=O)Nc3ccc(OC)cc3)c2NC(C)=O)cc1 | SRB | 1 nM, 48 h | viability | 102% |
